Measurements of several laboratories.
Lines come from different studies, so protocols differ.
Sample: plasma

Compound	test system	setting	AUC(0-t)
C[C@@H](Nc1cc(F)cc(F)c1)c1cc(C(=O)N(C)C)cc2c(=O)cc(N3CCOCC3)oc12	human	oral, 60 mg, single dose, patients	1240 ng·h/mL
FC(F)(F)c1ccc(CNc2ccc(Cc3c[nH]c4ncc(Cl)cc34)cn2)cn1	human	oral, 1000 mg, multiple doses, patients	14000 ng·h/mL
CCCCC1=NC2(CCCC2)C(=O)N1Cc1ccc(-c2ccccc2S(=O)(=O)Nc2noc(C)c2C)c(COCC)c1	human	oral, 800 mg, single dose, fasted, healthy volunteers	138000 ng·h/mL
COc1ccc([C@@H]2CN(C(=O)[C@@H](O)CO)C[C@@]2(C)[C@@H](C)O)cc1OC1CN(c2ccc(C)cn2)C1	human	oral, 30 mg, single dose, healthy volunteers	5620 ng·h/mL
Cc1nc(NC(=O)N2CCC[C@H]2C(N)=O)sc1-c1ccnc(C(C)(C)C(F)(F)F)c1	human	oral, 180 mg, patients	15500 ng·h/mL
COCCOc1cnc2ccn([C@H](C)c3nnc4c(F)cc(-c5cnn(C)c5)cn34)c(=O)c2c1	human	oral, 100 mg, multiple doses, once daily, patients	17300 ng·h/mL
CO[C@H]1CC[C@H](N2C(=O)CNc3ncc(-c4ccc(C(C)(C)O)nc4)nc32)CC1	human	oral, 45 mg, multiple doses, patients	2080 ng·h/mL
COc1cc(N2CCC(N3CCN(C)CC3)CC2)ccc1Nc1ncnc(Nc2ccccc2S(=O)(=O)C(C)C)n1	human	oral, 75 mg, multiple doses, patients	3810 ng·h/mL
CC(C)n1cc(C#N)c2cc(-n3cc(C(=O)O)cn3)ccc21	human	oral, 50 mg, single dose, fasted, healthy volunteers	6980 ng·h/mL
CC(C)(O)c1ccccc1-c1ccc2[nH]c(/C=C/c3ccc(C(F)(F)F)cc3)nc2c1	male human	oral, 120 mg, single dose, fasted	2820 ng·h/mL
CO[C@@H]1[C@H](OC(=O)N2CC(CCN3CCOCC3)C2)CC[C@]2(CO2)[C@H]1[C@@]1(C)O[C@@H]1CC=C(C)C	human	subcutaneous, 0.2 mg, single dose, healthy volunteers	0.24 ng·h/mL
C[C@@]1(c2cc(NC(=O)c3ccc(C#N)cn3)ccc2F)C=CSC(N)=N1	human	oral, 90 mg, single dose	8800 ng·h/mL
